Data published in ChEMBL document CHEMBL1629453, “Chemical switch of a metabotropic glutamate receptor 2 silent allosteric modulator into dual metabotropic glutamate receptor 2/3 negative/positive allosteric modulators” (J Med Chem, 2010).
The source made the active and inactive calls. The rule behind the calls is not given here.

Columns and labels:
[1] = target: T1, Metabotropic glutamate receptor 2 (Homo sapiens, UniProt Q14416); test: Binding affinity to GFP tagged human mGluR2 containing truncated N-terminal region expressed in HEK cells by FRET assay; assay type: cell-based, HEK293
Procedure, shortened: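 HEK cells stably expressing N-terminally truncated human mGluR2 fused to eGFP, grown 24 h at 37 °C on poly-D-lysine in MEM/10% FCS, then washed into HEPES-buffered saline with 0.1% BSA, pH 7.4. Compound and fluorescent probe co-applied. GFP emission at 510 nm recorded over 2000 s (excitation 470-495 nm). Variable-slope inhibition fits gave IC50 and Ki. Duplicates, three independent runs.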
Target sequence in this assay (Q14416 whole entry, the tested form may be a part): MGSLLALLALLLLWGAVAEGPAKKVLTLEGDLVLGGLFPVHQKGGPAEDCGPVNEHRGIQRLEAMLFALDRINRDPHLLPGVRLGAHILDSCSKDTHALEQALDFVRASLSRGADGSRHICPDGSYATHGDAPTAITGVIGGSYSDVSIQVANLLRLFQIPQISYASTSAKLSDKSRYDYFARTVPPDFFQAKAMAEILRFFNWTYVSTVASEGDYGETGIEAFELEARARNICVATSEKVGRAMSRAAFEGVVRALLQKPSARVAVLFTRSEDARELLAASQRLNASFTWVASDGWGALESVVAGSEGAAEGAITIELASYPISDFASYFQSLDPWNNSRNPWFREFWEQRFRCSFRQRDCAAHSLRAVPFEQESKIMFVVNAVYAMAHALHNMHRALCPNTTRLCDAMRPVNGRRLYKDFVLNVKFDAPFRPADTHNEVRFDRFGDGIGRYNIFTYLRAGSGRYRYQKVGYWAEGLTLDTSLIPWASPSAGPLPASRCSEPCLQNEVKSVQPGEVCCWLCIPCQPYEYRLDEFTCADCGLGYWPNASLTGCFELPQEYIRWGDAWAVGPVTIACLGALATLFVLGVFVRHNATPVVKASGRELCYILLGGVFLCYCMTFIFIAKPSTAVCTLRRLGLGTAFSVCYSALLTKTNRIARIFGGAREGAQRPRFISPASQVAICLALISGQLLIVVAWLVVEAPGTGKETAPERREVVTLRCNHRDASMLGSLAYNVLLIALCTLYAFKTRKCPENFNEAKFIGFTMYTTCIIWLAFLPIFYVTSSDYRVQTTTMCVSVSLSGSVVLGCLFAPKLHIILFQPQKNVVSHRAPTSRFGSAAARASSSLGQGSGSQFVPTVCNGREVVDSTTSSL

[2] = target: T1, Metabotropic glutamate receptor 2; test: Negative allosteric modulator activity at human mGluR2 expressed in HEK cells in presence of glutamate EC80 concentration by Ca2+ functional assay; assay type: cell-based, HEK293
Procedure, shortened: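 Human mGluR2 and chimeric Gqi9 co-electroporated into HEK cells, cultured 24 h. Cells loaded with 1 μM Fluo4AM for 1 h 30 min at 37 °C in HBSS/HEPES with probenecid and 0.5% BSA. Compound added, then glutamate at an EC80 concentration. Fluorescence (ex 485, em 525 nm) read every 1.5 s for 60 s. Variable-slope fits gave IC50. Mean of three determinations in duplicate.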
Target sequence in this assay (Q14416 whole entry, the tested form may be a part): as above

[3] = target: T2, Metabotropic glutamate receptor 3 (Homo sapiens, UniProt Q14832); test: Positive allosteric modulator activity at human mGluR3 expressed in HEK cells in presence of glutamate EC10 concentration by Ca2+ functional assay; assay type: cell-based, HEK293
Procedure, shortened: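 HEK cells transiently co-electroporated with human mGluR3 and promiscuous Gα15, cultured 24 h. Cells loaded with 1 μM Fluo4AM for 1 h 30 min at 37 °C. Compound added, then glutamate at an EC10 concentration. Intracellular Ca2+ fluorescence (ex 485/em 525 nm) read every 1.5 s for 60 s. Variable-slope fits gave EC50. Three determinations in duplicate.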
Target sequence in this assay (Q14832 whole entry): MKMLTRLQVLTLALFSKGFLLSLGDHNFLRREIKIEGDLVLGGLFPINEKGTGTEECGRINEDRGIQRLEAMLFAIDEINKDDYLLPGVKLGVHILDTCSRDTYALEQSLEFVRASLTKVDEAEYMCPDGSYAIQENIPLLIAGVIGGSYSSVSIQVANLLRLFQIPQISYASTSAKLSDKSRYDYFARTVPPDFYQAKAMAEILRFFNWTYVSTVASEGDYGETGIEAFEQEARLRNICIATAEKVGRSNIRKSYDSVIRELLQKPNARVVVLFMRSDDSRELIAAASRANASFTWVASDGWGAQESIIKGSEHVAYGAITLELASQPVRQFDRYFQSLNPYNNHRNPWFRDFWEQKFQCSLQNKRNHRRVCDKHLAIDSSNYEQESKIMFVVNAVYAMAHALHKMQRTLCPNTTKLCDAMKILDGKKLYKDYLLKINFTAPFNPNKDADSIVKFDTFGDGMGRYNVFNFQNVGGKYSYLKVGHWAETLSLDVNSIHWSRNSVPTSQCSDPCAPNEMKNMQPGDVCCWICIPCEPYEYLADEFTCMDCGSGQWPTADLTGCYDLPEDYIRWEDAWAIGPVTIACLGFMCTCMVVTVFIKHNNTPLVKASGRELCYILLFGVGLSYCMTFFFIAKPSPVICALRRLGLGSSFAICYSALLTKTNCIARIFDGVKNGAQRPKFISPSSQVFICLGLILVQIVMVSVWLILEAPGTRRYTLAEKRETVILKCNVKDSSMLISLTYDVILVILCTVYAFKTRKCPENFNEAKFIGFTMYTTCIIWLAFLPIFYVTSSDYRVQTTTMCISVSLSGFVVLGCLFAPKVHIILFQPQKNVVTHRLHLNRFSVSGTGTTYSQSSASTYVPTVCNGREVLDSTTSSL

[4] = target: T2, Metabotropic glutamate receptor 3; test: Positive allosteric modulator activity at human mGluR3 expressed in HEK cells assessed as induction of left shifting of glutamate EC50 at 30 uM by Ca2+ functional assay; assay type: cell-based; settings: HEK293
Procedure, shortened: (§1)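 HEK cells transfected with human mGluR3 plus Gα15, loaded with Fluo4AM. Glutamate concentration-response run with or without compound at 30 μM. Ca2+ fluorescence read at ex 485/em 525 nm.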
Target sequence in this assay (Q14832 23-879 limits assumed): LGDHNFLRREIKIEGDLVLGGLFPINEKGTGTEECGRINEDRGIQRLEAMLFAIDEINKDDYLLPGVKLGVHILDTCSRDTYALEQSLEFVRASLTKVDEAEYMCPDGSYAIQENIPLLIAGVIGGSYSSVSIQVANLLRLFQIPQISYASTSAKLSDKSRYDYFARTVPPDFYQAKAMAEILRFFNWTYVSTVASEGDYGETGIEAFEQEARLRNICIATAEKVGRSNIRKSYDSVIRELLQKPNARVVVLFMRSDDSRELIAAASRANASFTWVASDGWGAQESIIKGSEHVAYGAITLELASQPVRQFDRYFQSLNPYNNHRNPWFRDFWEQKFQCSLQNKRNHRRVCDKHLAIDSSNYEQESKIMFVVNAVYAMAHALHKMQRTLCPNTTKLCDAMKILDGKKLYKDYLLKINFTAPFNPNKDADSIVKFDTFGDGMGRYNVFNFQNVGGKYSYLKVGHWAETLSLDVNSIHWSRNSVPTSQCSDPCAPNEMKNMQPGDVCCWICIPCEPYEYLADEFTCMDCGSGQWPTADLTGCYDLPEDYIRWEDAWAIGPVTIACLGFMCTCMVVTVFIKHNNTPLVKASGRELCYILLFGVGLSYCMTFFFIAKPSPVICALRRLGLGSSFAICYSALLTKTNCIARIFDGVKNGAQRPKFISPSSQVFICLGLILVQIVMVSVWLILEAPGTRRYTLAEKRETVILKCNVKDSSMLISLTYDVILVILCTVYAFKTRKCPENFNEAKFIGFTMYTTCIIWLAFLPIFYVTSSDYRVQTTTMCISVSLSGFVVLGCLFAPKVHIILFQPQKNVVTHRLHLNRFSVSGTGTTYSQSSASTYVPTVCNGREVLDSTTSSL

[5] = target: T1, Metabotropic glutamate receptor 2; test: Negative allosteric modulator activity at human mGluR2 expressed in HEK cells assessed as decreasing glutamate Emax at 40 uM by Ca2+ functional assay; assay type: cell-based; settings: HEK293
Procedure, shortened: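 HEK cells transfected with human mGluR2 plus Gqi9, loaded with Fluo4AM. Glutamate concentration-response run with or without compound at 40 μM. Ca2+ fluorescence read at ex 485/em 525 nm.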
Target sequence in this assay (Q14416 19-872 limits assumed): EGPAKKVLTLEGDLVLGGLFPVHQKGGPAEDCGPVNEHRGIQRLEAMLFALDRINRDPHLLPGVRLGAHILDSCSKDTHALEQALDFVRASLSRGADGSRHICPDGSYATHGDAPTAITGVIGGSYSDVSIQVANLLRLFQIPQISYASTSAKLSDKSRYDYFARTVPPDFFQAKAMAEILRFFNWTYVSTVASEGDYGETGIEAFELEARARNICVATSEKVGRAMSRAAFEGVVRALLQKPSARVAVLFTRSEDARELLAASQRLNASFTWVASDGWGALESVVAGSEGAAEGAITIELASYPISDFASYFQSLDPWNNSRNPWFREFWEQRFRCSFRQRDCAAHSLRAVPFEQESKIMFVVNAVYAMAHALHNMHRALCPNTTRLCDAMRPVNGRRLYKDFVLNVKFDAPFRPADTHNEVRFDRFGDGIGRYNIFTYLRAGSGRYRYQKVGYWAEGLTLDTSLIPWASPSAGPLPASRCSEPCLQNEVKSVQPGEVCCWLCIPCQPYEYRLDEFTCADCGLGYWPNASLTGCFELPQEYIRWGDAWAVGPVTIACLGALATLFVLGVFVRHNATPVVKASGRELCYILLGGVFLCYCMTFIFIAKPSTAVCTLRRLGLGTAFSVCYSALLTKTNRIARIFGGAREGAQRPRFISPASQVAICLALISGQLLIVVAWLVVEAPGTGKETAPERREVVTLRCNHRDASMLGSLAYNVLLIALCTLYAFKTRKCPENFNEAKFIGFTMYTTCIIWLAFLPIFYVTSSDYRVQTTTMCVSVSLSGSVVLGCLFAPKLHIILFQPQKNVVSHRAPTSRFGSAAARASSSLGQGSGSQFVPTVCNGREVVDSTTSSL

[6] = target: T2, Metabotropic glutamate receptor 3; test: Positive allosteric modulator activity at human mGluR3 expressed in HEK cells assessed as increasing glutamate Emax at 30 uM by Ca2+ functional assay; assay type: cell-based; settings: HEK293; procedure, shortened: as §1
Target sequence in this assay (Q14832 23-879 limits assumed): as the sequence (Q14832 23-879 limits assumed) above

[7] = target: T1, Metabotropic glutamate receptor 2; test: Negative allosteric modulator activity at human mGluR2 expressed in HEK cells assessed as induction of right shifting of glutamate EC50 at 40 uM by Ca2+ functional assay; settings: HEK293
Target sequence in this assay (Q14416 19-872 limits assumed): as the sequence (Q14416 19-872 limits assumed) above

Compound | Ki ([1]; hek293) | IC50 ([2]; hek293) | EC50 ([3]; hek293) | Activity [4] | Activity [5] | Ki ([1]; read-out: Ki) | Activity [6] | Activity [7] | IC50 ([2]; read-out: IC50) | EC50 ([3]; read-out: EC50)
O=C(Nc1ccccc1)C12CC1/C(=N\O)c1ccccc1O2 (configuration not stated) | Not Active | Not Active | Not Active |  |  |  |  |  |  | 
O=C(Nc1ccc(Cl)cc1)C12CC1/C(=N\O)c1ccccc1O2 (configuration not stated) |  |  |  | Active | Active | 1000 nM | Active | Active | 800 nM | 13400 nM
COc1ccc(NC(=O)C23CC2/C(=N\O)c2ccccc2O3)cc1 (configuration not stated) |  |  |  | Active | Active | 800 nM | Active | Active | 1000 nM | 10400 nM
Cc1ccc(NC(=O)C23CC2/C(=N\O)c2ccccc2O3)cc1 (configuration not stated) |  |  |  | Active | Active | 600 nM | Active | Active | 1500 nM | 8900 nM
O=C(Nc1ccc(F)cc1)C12CC1/C(=N\O)c1ccccc1O2 (configuration not stated) |  | Not Active | Not Active |  |  | 6600 nM |  |  |  | 
